In the library only some 3.2% were active in any assay of this set; here they are far more common.
S100A4 MyoIIA – inhibitors of human S100A4 binding to myosin IIA peptide | P26447 | S100A4/TAMRA-MyoIIA peptide fluorescence polarization | inhibition, % at 10.7 µM | 0.14% of 360,000 active;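 active means mean inhibition of at least 70% across replicates, with every replicate also reaching that level; inconclusive means mean inhibition reaches 70% but some replicates fall short; inactive means mean inhibition below 70%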
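Material: human S100A4 monomer with TAMRA-labelled myosin IIA peptide; buffer or medium: HEPES pH 7.2 with CaCl2, KCl, NaCl, DTT, Triton; compound dosing: one concentration per compound; schedule: 5 min incubation before reading; benchmarks: neutral control DMSO, positive control TFP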
Ecoli rRNA inh – inhibits bacterial ribosomal RNA function over humanized ribosomes. GFP signal change (wild-type ribosome), % (concentration not given with the values). 1.6% of 350,000 active. E. coli WT GFP vs humanized-ribosome RFP mutants, fluorescence, 24 h; active compounds read low; DMSO median 0, no signal -100;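 active means significant combined selectivity score with lowered wild-type GFP, culture density cut under 30%, mutant RFP and density less affected; inactive means any of these conditions unmet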
DENV2 CPE – inhibitors of DENV2 cytopathic effect; AID 651640; CPE inhibition, % at 9.99 µM; 1.7% of 350,000 active; DENV2-infected cells, cytopathic effect rescue, plate reader; in the data active means CPE inhibition above about 20%, passing the limit was not always enough; inconclusive means no clear call, values can overlap the other calls; tested in BHK-21 cells;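 further: 0% = median of neutral control wells and 100% = median of positive control wells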
Cneo AK release – causes C. neoformans cell lysis; adenylate kinase release luminescence, 4 h; normalised: neutral wells 0, clomiphene wells 100; lysis activity, % at 15 µM; 0.2% of 360,000 active; AID 651654;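 active means mean lysis activity across replicates of at least 80%, whatever share of replicates individually reach that level; inactive means mean lysis activity below 80%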
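Material – log-phase Cryptococcus neoformans yeast cells · Input – 5 × 10^6 yeast cells/mL · Medium – fresh YPD growth medium · Doses – single compound concentration per well · Timing – static 4 h at 37 °C with compound, 1 h detection · Detection – adenylate kinase release luminescence · Read-out – signal increase indicating cell lysis · Control set – Clomiphene as positive lysis control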
PfHsp90 set2 – inhibits growth of yeast expressing Plasmodium falciparum Hsp90; S. cerevisiae expressing PfHsp90, BacTiter-Glo ATP, 48 h; yeast lacking PDR1 and PDR3 efflux regulators; inhibition, % at 9.4 µM; 0.32% of 310,000 active;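 active means every replicate shows inhibition above about 80%, whatever the replicate mean, limit read from the data; inconclusive means mean inhibition reaches the set limit but some replicate falls short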;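 further: 0% = DMSO neutral controls and 100% = 20 µM radicicol positive controls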
MLL AF4-AF9 inh – MLL-AF4/AF9 protein interaction inhibition; P42568; AlphaScreen, biotin-AF4 peptide binding to FLAG-AF9; inhibition, % at 10 µM; 0.47% of 350,000 active; AID 651704;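 active means every replicate reaching a set inhibition limit, whatever the replicate mean, cut at about 25% in these data; inconclusive means mean inhibition reaches that limit but some replicates miss it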;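 further: 0% = plate neutral control median and 100% = total signal loss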
Target sequence (P42568 whole entry, looked up): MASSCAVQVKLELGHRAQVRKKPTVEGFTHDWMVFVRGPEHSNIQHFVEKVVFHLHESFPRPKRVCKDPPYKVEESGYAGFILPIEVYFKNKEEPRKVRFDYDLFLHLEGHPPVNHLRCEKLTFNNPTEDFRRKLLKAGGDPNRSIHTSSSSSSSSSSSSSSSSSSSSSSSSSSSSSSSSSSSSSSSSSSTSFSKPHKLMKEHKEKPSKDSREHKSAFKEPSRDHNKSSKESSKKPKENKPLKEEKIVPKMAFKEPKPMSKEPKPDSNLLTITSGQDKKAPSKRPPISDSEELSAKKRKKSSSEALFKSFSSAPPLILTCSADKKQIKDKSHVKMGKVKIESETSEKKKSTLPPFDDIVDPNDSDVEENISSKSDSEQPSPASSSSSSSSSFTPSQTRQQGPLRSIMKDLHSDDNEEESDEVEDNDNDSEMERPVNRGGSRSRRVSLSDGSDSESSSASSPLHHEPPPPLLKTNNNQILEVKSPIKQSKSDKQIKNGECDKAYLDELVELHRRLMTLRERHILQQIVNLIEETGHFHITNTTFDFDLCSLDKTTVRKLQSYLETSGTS
AID977621 – wild-type E. coli growth inhibition versus H69 humanized strain – H69 mutant RFP, wild-type GFP, cherry-pick, dose response; shares compounds with Ecoli rRNA inh; AID 977621; activity change, negative = inhibition at 50 µM; 1,900 tested, under 10 active; fluorescence, 24 h;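 active means Wild-type ribosome reporter drop at least double the humanized mutant ribosome reporter drop, growth loss under a set limit; inconclusive means no clear call, values can overlap the other calls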;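 further: wild-type GFP and H69 mutant RFP strains grown together 50/50 in each well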
AID977628 – E. coli growth inhibition, wild-type GFP versus h24 humanized RFP strain, dose response, h24 mutant RFP vs wild-type GFP, cherry-pick | shares compounds with Ecoli rRNA inh | E. coli WT GFP strain growth, fluorescence, 24 h | activity change, negative = inhibition at 50 µM | 1,900 tested, under 10 active | AID 977628;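 active means compound lowering the normal-ribosome reporter at least twice as much as the humanized-ribosome reporter, growth loss under a set limit; inconclusive means no clear call, values can overlap the other calls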;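 further: wild-type GFP and h24 humanized RFP strains co-cultured 1 to 1 per well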
* hit, by the source's call; ? = inconclusive; nt = no result given.

SMILES	S100A4 MyoIIA	Ecoli rRNA inh	DENV2 CPE	Cneo AK release	PfHsp90 set2	MLL AF4-AF9 inh	AID977621	AID977628
O=C(CCCOc1ccc(Cl)cc1Cl)Nc1ccccc1C(=O)O	4	-30*	2	-4	-32	-34	-15	nt
C[C@@H]1CCCCO[C@@H](CN(C)C(=O)CCCN(C)C)[C@@H](C)CN([C@@H](C)CO)C(=O)c2cc(NS(=O)(=O)c3cccs3)ccc2O1	nt	8	nt	nt	nt	nt	nt	nt
Cc1ccc(S(=O)(=O)N(C)C)cc1NC(=O)COc1ccc(-c2nnco2)cc1	-2	16	12	-3	-18	-2	nt	nt
O=C(N/N=C/c1cn(-c2ccccc2)nc1-c1cccnc1)c1cccnc1	-4	3	nt	nt	-25	-1	nt	nt
O=C(Nc1ccn(Cc2ccc(Cl)cc2)n1)c1ccccc1	5	-24*	nt	-2	1	2	-1.2	-9.7
COC(=O)c1ccc(CSc2nc(-c3ccccc3)cs2)o1	-3	-23*	nt	-2	3	-6	-13	nt
Cc1ccccc1NC(=O)c1ccccc1N(C)S(=O)(=O)c1ccccc1	6	-19*	6	nt	-4	14	-21	?
Cc1ccc(S(=O)(=O)Nc2ccc3c(c2)CC(=O)N([C@H](C)CO)C[C@@H](C)[C@H](CN(C)S(=O)(=O)c2ccc(F)cc2)O3)cc1	nt	-2	?	52	nt	nt	nt	nt
Cc1ccnc(NS(=O)(=O)c2ccc(NC(=O)c3ccc4c(c3)OCCO4)cc2)n1	0	-23*	-1	nt	5	-3	-11	-12
COc1ccc(NC(=O)N(C)C[C@H]2Oc3c(NC(=O)C4CCOCC4)cccc3C(=O)N([C@@H](C)CO)C[C@H]2C)cc1	2	4	5	-2	nt	-1	nt	nt
Clc1cccc(OCc2nc(-c3ccncc3)n[nH]2)c1	-1	-22*	-4	nt	-44	-1	-1.1	nt
NS(=O)(=O)c1ccc(NC(=O)c2cc(Cl)sc2Cl)cc1	-5	-25*	4	-1	6	-4	-0.14	-6.1
O=C(NCCCn1ccnc1)c1sc2cc([N+](=O)[O-])ccc2c1Cl	1	-16*	?	nt	nt	-7	-17	-18
Cc1noc(C)c1NC(=O)N(C)C[C@@H]1Oc2ncc(C#CC(C)(C)O)cc2C(=O)N([C@H](C)CO)C[C@@H]1C	-3	3	2	0	nt	-1	nt	nt
O=C1OC[C@@H]2CCCN2C(=O)[C@@H](CC(=O)N(CCO)Cc2ccccc2)C/C=C\C[C@H]1Cc1ccc(F)cc1	-2	-21*	-2	0	3	1	0.08	-6.7
Cc1ccccc1-c1ccc2c(c1)[C@@H]1C[C@H](N(C)C(=O)c3ccco3)[C@H]([C@H](C)O)CN1CC2	-7	-1	15	nt	nt	nt	nt	nt
C[C@@H]1CCCCO[C@H](CN(C)S(=O)(=O)c2cn(C)cn2)[C@@H](C)CN([C@@H](C)CO)C(=O)c2cc(NS(=O)(=O)c3ccccc3)ccc2O1	41	2	-9	-6	nt	2	nt	nt
COc1ccccc1-n1c(C)c(C(C)=O)c2cc(O)ccc21	1	0	3	3	-3	1	nt	nt
Cc1ccc(C(=O)NCc2ccccc2)c(F)c1F	8	-18*	0	nt	6	0	-10	3.7
O=S1(=O)c2ccccc2C(O)(c2ccccc2)c2ccccc21	-2	-21*	-5	1	-18	3	nt	?
Cc1noc(C)c1S(=O)(=O)Nc1ccc2c(c1)CC(=O)N([C@H](C)CO)C[C@H](C)[C@@H](CN(C)Cc1ccc(C(F)(F)F)cc1)O2	9	nt	-8	-3	nt	4	nt	nt
CCC1(C(=O)OC)CCc2c(cc(OC)c3ccccc23)C1=O (stereo not drawn)	2	-27*	0	nt	-17	7	-6.5	-12
